Results taken from the EternaBench riboswitch data.

Test system: MS2 coat protein
Assay: apparent Kd, MS2 coat protein; higher = weaker binding; RNA-MaP array; FMN 200 µM where present
Procedure, shortened: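 Stalled E. coli RNA polymerase transcribed the designs on Illumina sequencing-chip clusters. SNAP-549-labelled MS2 coat protein was titrated from 0.7 or 1.5 nM, doubling to 3 µM, without and then with constant ligand, in 100 mM Tris-HCl pH 7.5, 80 mM KCl, 4 mM MgCl2, BSA, DTT, yeast tRNA and Tween-20. Per-cluster binding curves were fitted to green signal normalised to red-channel RNA signal and control-cluster median Fmax. The apparent Kd is the median of the filtered fits.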

[1] = designed as: OFF switch for flavin mononucleotide, no ligand
[2] = ligand present: flavin mononucleotide, designed as: OFF switch for flavin mononucleotide
[3] = designed as: ON switch for flavin mononucleotide, no ligand
[4] = ligand present: flavin mononucleotide, designed as: ON switch for flavin mononucleotide

Sequence | apparent Kd [1] [nM] | apparent Kd [2] [nM] | apparent Kd [3] [nM] | apparent Kd [4] [nM]
AACCAGUUGGUAGGAUAUGGUACAGUACCCGUACCAGAAGGACCAACAUGAGGAUCACCCAUGUUGGAAAGUCAACAUUAAUGA | 6.51 | 14 | – | –
CAAAAGGAAGGAUAUGCAUCGGGAGGUGCUCAGCAUCAAAUACAUGAGGAUCACCCAUGUAGAAGGUCUGAAAA | 32.1 | 85.7 | – | –
GUAGCUAUCGGAGGAUAUUCAUGAUACAUGAGGAUCACCCAUGUUAAAUUGGGAGAAGGCCGAUAGCUACAAGAGCGAAAGCUC | – | – | 14.8 | 5.54
GAGUGACGAUUAGGAUAUAUAGUGAUAAUGAUAAUAGAAGGAAUUGACAUGAGGAUCACCCAUGUAGGACUAAUCCAGAGAGAG | – | – | 64.2 | 62.2
GAUAAAGGAGUAGGAUAUGCACAUGGUAGGCUUAUCUUUAUGGCGACAUGAGGAUCACCCAUGUUGCAGAAGGGCUUCCCAUUG | 34 | 25.9 | – | –
AAAAUCAAUUGAGGAUAUUCAUACACUACAUACGGAGAAGGCAAACAAUCAUGAGGACAUGAGGAUCACCCAUGUUGUGACCAU | – | – | 22.3 | 16.3
CGAUAUAUGAAGGGCAAAGGCCCACAUGAGGAUCACCCAUGUAGAAGGCGAUCCGCAACGCGGAUCGAGGAUAUAUAGUAUACA | 8.45 | 8.1 | – | –
AAAACAUGAGGAUCACCCAUGUAAAGAACGGUUAAUAGAUCUGAGGAUAUACUAGAAUUUAGGUAGUAGAAGGCAGUGGGUACA | – | – | 35 | 26.2
GCCAGUUAUGUAGGAUAUGCGAGGCGAGCCUGAGCAGAAGGACAUGAGGAUCACCCAUGUAUUGCGGUUUAAGUUCAGAUCGCU | 17.6 | 23.4 | – | –
AGAAACUAGGAGAAGGACAUAUGACCAAGACGAAACAUGAGGAUCACCCAUGUAGGAUAUCCUAGUUUCAGGAUCGUGAGAUCA | 5.47 | 7.97 | – | –
AAUAGUUCCGAGGAUAUAUCUCCACCGUGGGUGGUAGAAGGCGGGACAUGAGGAUCACCCAUGUACAAAUUCUC | 75.2 | 98.1 | – | –
CCCUCACAUGAGGAUCACCCAUGUCAGGAUAUGCGCGGCCAAAAGGGCUGCUAAGGCAGCAGAAGGGACGUGAA | 15.9 | 19.5 | – | –
CUUCGUAUAGAGGAUAUAGGUUACCUCGGUAUCCUAGAAGGCUGUACAUGAGGAUCACCCAUGUACUUCAGAUC | 12.4 | 14.5 | – | –
GCACGACAUGUAGGAUAUCGAGCGCCGGGCGCUCGAGAAGGACAUGAGGAUCACCCAUGUAUUCUGAGUGACCGAGGUCGAUGC | 31.2 | 180 | – | –
UAUAUAAUAAGAGCUGGCUCUAAAACAUGAGGAUCACCCAUGUAGGAUAUCAGCACGAUAAGUGCUGAGAAGGACAACCAGCUC | 16.3 | 17.3 | – | –
GGUGUCAUCGAGAAGGCCUCAACAUGAGGAUCACCCAUGUUGUAAUAUGGGAGGAUAUCGAUGAUACAGCUACGUUUCGUAGCU | – | – | 20.2 | 5.86
AUAAAUAUAGCGAUAUGAUCGAGAGAUCAUGUCGCUAAAGUUAGAAGGACAUGAGGAUCACCCAUGUAGGAUAUGGGAGUAUGA | – | – | 170 | 62.8
AUCAGCUCGUCAGGAUAUACAUUACUGCUUCGGCAGUGUAUUAAGAUCACAUGAGGAUCACCCAUGUAGAAGGGACGAGCUGAU | 23.2 | 124 | – | –
AGCCAGGACGGGUGCCUGAGCGGGAGAAGGUACGAGGGAUCGUCUGGACAUGAGGAUCACCCAUGUAAGGAUAUCCCGCCUAUU | 8.78 | 18.1 | – | –
AAAAUGUGAGGAUAUCAGGUGUGCUAGAGAACUGGUACAUCUGAGAAGGCACAUGAGGAUCACCCAUGUUCUUC | 34.6 | 156 | – | –
UUACUCAUGUAAGGAUAUGCAGCCGAAACGGCUGCAGAAGGUACUAAAAUACAUGAGGAUCACCCAUGUCUUUUUAUUUUAGAC | – | – | 197 | 129
AUUCGUGAGUAGGAUAUGCUGUUGCCAGAACGAGUAGAAGGACUCACAUGAGGAUCACCCAUGUGGUGUCUAAG | 19.9 | 170 | – | –
UAGAAGUCAGGAUAUCCAUGGCGGCACUUGCGUGGUGGCGUGGAGAAGGGACAUGAGGAUCACCCAUGUAAAGG | 148 | 174 | – | –
AAGGGCUGAGGAUAUGCGCGGGCAAGAUCCUCAAUCCCAAAACAUGAGGAUCACCCAUGUAGAAGGCAGAAAUA | 33.2 | 24.2 | – | –

Sequence | apparent Kd [1] [nM] | apparent Kd [2] [nM] | apparent Kd [3] [nM] | apparent Kd [4] [nM]
AAGGUGUUAGGAUAUCGAAGGUUGUGGCAGGCGGGAAUUUGCGAGAAGGAACAUGAGGAUCACCCAUGUAAAAU | 24.4 | 25.8 | – | –
UCGCUUGAAGGAUAUACGAUUCGUUGUGUUCGUGUCACCUGACAUGAGGAUCACCCAUGUAGAAGGUCACGCAG | 18.6 | 24.6 | – | –
CCGCUAAUAGGAUAUACAUGAGGAUCACCCAUGUCACUCUUCAUUGGUGUCUCUUCAAGUAGAAGGGUUGCUCA | 28.5 | 28.1 | – | –
UAGUGAUUGCAAGGAUAUGCUUGUGUUUUAUUUUUUUUAAUAUCUAACAUGAGGAUCACCCAUGUGCAGAAGGUGCUUGAUUUG | – | – | 47.8 | 48.8
CGCUGUAACGCAGGAUAUGCAUUGGAUUACAAUGCAGAAGGGCGAUUACAUGAGGAUCACCCAUGUGUAAACAGUGAAGAAGAG | – | – | 220 | 41.2
AUUAAGAAUGAAGGAUAUCUAAGCGUAAACAAAAGAGAAGGUCAAUAGUACAUGAGGAUCACCCAUGUUAGAAUAGAUGGGAUA | 117 | 103 | – | –
AGGAAUUUGUAGAAGGACGACUAUUAAGAUUUCGUAGGAUAUACUAUUUACAUGAGGAUCACCCAUGUUUAAAUGGAACAAUGU | 8.06 | 11.1 | – | –
GUCGUGUUAGGAUAUGGCAACGGCGGCGAAAGUUGUUGUUGUUAGAAGGAACAUGAGGAUCACCCAUGUAUGAC | 37.7 | 113 | – | –
CAUUAAUUGAUUAUUGUAUUUUUACAGGAUAUGUUACAUGAGGAUCACCCAUGUUUAUAUGGGAGACAGAAGGGUAUUUAUAGA | 355 | 193 | – | –
CUGCCGUAGGAGAAGGACGGCGGGUUAUUUUUUUACAUGAGGAUCACCCAUGUAGGAUAUCCUACGUCAGGCAACCUACUACAG | 6.36 | 9.54 | – | –
GGGUGCCCUGCAGAAGCGACAUGAGGAUCACCCAUGUAACGUAGAAGGGCCCGGAACUAAGGUGGGCAGGAUAUACUGUUAGGU | 6.76 | – | – | –
GAUCAACAUGAGGAUCACCCAUGUGAGGAUAUGAUACUAUGUACUUCGGUACAUAGUAUCAGAAGGCAUGUAAA | 50.1 | 42.5 | – | –
UUUUAUAAUACCUCAUGUACAUGAGGAUCACCCAUGUUAACUAAGGAUAUAUAUAAAUUAAUAAUGUAGAAGGUAGUAAUAUUU | 16.5 | 14.3 | – | –
GCUGCAAAGUAAGGAUAUGCCUAGGAAACCUAGGCAGAAGGUACAUGAGGAUCACCCAUGUUAACGCAAAGCGAAUAAAGCAGC | 18.1 | 24.1 | – | –
ACAUGAUCAGGAUAUACAUGAGGAUCACCCAUGUUUAUCAAAAAAGGGCCUUCUACAUGUAGAAGGGAUCUUGU | 14.8 | 15.1 | – | –
UGUAAUGCUAUUGCAGAGGUUUAGAAGGAUAUACAUCGACAUGACCGUACAUGAGGAUCACCCAUGUAGAAGGUCUAACUUCUU | 4.95 | 4.91 | – | –
UUAUUUUGUCAAGGAUAUGUAGUAUUGAUUUGAAAACAUGAGGAUCACCCAUGUAUAUGGUGGGAACAGAAGGUGAAUGUUGAA | 311 | 290 | – | –
AGUCAUACAGGAUAUACAUGAGGAUCACCCAUGUUUAUCCUACAUGGGUGAUCCUCAUGUAGAAGGGUAUGACA | 11.2 | 9.45 | – | –
AUCAGCUCGUCAGGAUAUACGUCACUGCGUCAUCAGUGUGGUAAGAUCACAUGAGGAUCACCCAUGUAGAAGGGACGAGCUGAU | 15.5 | 234 | – | –
AGUGCCUCGAGAGGAUAUUACAUGAGGAUCACCCAUGUAACAGAGGUGGAAACACCUCUGAAAUGUAAGAAGGCUCGAGGCACA | 19.2 | 31.2 | – | –
CUUCUGUCAGGAUAUGCGAAUCACCACUGGGUCAGCGGUGAGCAGAAGGGACAUGAGGAUCACCCAUGUAAAGU | 40.5 | 171 | – | –
GUAGCUAUCGGAGGAUAUUCAUUAAACAUGAGGAUCACCCAUGUUAAAUUGGGAGAAGGCCGAUAGCUACAAGAGCGAAAGCUC | – | – | 7.16 | 5.45
CAUUGACAUGAGGAUCACCCAUGUCAGGAUAUGCUUCAUGACACGAAAGUGUCAUGAAGCAGAAGGGACAUGCC | 19.4 | 31.8 | – | –
GCCAACUUAUGAGGAUAUGGCACCUUAUUGGUGCCAGAAGGCAUGUCAAUUGACAUGAGGAUCACCCAUGUAUUAUAGUUGGCA | – | – | 700 | 108
